The values below come from article PMC5788414 (Journal of Medicinal Chemistry, 2017).

Peptide text beside a SMILES is read from it. * marks the point of attachment. Cbz = O=C(OCc1ccccc1)* A value given as a limit tells only on which side of the number the result lay.

The subject of assay [1] is RS4;11 acute leukemia cell line. Put plainly: Cell growth inhibition. The settings on record: for times less potent than 15 in cell growth inhibition: comparator 15; for times more potent than 9 in cell growth inhibition: comparator 9; for times less potent than 23 in cell growth inhibition: comparator 23. It counts as cell-based, human.
Another assay deals with BRD2, BRD3, and BRD4. The experiment in a line: FP-based competitive binding assays, BET proteins overall. The settings on record: binding to BRD2, BRD3, BRD4; comparator 8.
In assay [2] the test system is BRD2, BRD3, and BRD4 proteins. Put plainly: Western blotting of BET protein levels in RS4. The format is cell-based, human. To be noted: RS4;11 cells; for Effect of pretreatment on degradation of BRD2, BRD3, and BRD4 induced by 23: 2 h pretreatment, then 3 h treatment with 23 at 1 nM.
In another assay the target is BRD4 (Homo sapiens, UniProt O60885). Put plainly: Western blotting of BRD4 protein level in RS4. It counts as cell-based. To be noted: RS4;11 cells, 3 h treatment, Western blot. The method in brief: (§1)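 RS4;11 cells (2 × 10⁶/well) were treated with the test compound at the indicated concentrations for 3 h or 24 h. Cells were lysed in RIPA buffer with protease inhibitors. Lysate (20 μg per lane) was separated by SDS–PAGE, blotted onto PVDF, and probed with BRD2, BRD3 and BRD4 antibodies, with GAPDH as the loading control.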
On the technique in general: Immunoblotting shows a protein as a band on a membrane.

The target of a further assay is BRD2 (Homo sapiens, UniProt P25440). The experiment in a line: Western blotting of BRD2 protein level in RS4. The format is cell-based. To be noted: RS4;11 cells, 3 h treatment, Western blot. The method in brief:
as §1

For another assay, the target named is BRD3 (Homo sapiens, UniProt Q15059). The experiment in a line: Western blotting of BRD3 protein level in RS4. The format is cell-based. The settings on record: RS4;11 cells, 3 h treatment, Western blot. The method in brief: as §1
BRD3, sequence (Q15059 whole entry): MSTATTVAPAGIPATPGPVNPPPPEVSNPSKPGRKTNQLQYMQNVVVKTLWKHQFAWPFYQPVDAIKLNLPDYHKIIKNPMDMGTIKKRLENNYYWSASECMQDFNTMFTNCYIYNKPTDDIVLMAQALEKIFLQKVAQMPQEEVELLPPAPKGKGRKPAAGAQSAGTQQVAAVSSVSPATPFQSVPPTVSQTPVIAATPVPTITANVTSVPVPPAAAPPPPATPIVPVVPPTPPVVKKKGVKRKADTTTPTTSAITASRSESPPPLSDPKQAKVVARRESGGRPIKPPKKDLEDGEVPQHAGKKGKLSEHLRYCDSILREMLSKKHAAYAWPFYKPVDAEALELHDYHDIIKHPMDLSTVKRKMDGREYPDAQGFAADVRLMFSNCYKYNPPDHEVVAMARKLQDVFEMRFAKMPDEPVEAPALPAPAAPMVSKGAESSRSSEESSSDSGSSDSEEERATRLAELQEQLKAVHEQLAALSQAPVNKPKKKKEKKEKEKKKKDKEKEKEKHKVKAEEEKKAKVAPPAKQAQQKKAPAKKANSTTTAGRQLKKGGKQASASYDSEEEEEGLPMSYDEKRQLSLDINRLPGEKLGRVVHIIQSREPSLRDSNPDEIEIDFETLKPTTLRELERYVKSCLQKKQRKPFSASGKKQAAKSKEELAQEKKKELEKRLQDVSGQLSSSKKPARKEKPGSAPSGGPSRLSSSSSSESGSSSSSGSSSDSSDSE

BRD2, sequence (P25440 whole entry): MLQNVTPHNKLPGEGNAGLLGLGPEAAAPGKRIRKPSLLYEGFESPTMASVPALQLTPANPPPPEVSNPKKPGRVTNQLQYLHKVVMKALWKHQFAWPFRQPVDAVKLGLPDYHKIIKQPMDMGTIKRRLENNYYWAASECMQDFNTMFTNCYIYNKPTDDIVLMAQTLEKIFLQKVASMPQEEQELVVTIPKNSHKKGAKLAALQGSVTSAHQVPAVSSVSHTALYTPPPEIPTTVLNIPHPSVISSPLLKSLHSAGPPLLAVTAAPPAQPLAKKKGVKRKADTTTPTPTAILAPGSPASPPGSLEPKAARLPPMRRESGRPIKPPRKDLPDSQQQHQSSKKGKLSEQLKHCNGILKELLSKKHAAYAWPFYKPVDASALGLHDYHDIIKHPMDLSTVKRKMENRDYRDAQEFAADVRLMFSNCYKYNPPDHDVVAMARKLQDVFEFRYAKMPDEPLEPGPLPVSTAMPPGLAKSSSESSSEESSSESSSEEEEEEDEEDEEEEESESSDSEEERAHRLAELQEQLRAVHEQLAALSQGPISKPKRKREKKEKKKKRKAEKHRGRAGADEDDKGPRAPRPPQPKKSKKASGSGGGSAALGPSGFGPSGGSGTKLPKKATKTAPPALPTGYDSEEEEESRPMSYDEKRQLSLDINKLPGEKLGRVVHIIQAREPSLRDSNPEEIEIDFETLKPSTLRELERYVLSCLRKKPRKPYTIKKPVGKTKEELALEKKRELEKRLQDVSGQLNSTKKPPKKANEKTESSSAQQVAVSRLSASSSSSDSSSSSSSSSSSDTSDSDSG

On to `CCn1nc(C2CC2)cc1Nc1nc(C(=O)NCCCCCCCNc2cccc3c2C(=O)N(C2CCC(=O)NC2=O)C3=O)nc2[nH]c3cc(-c4c(C)noc4C)c(OC)cc3c12` (stereo not shown) [Compound 12, 4-((3-Cyclopropyl-1-ethyl-1H-pyrazol-5-yl)amino)-7-(3,5-dimethylisoxazol-4-yl)-N-(7-((2-(2,6-dioxopiperidin-3-yl)-1,3-dioxoisoindolin-4-yl)amino)heptyl)-6-methoxy-9H-pyrimido[4,5-b]indole-2-carboxamide], for which the “times more potent than 10 in cell growth inhibition” value in assay [1] (comparator 10) is on record as 10 times.
With “4-((3-Cyclopropyl-1-ethyl-1H-pyrazol-5-yl)amino)-7-(3,5-dimethylisoxazol-4-yl)-N-(2-((2-(2,6-dioxopiperidin-3-yl)-1,3-dioxoisoindolin-4-yl)amino)ethyl)-6-methoxy-9H-pyrimido[4,5-b]indole-2-carboxamide [Compound 17]”, in assay [1], the “times less potent than 15 in cell growth inhibition” value came out at 10 times.
Take `CNC(=O)c1ncc2c(n1)[nH]c1cc(-c3c(C)noc3C)c(OC)cc12` [Compound 28, 7-(3,5-Dimethylisoxazol-4-yl)-6-methoxy-N-methyl-9H-pyrimido[4,5-b]indole-2-carboxamide]: the “times less potent than 8 in binding affinity” value in the assay with BRD2, BRD3, and BRD4 was above 100 times.
With `NS(=O)(=O)OC[C@@H]1C[C@@H](n2ccc3c(N[C@H]4CCc5ccccc54)ncnc32)C[C@@H]1O` [MLN4924, reference compound], in assay [2], the “Effect of pretreatment on degradation of BRD2, BRD3, and BRD4 induced by 23” value (from here on “Effect of pretreatment”) was “completely block”.
Take `CCn1nc(C2CC2)cc1Nc1nc(C(=O)NCCCCNC(=O)COc2cccc3c2C(=O)N(C2CCC(=O)NC2=O)C3=O)nc2[nH]c3cc(-c4c(C)noc4C)c(OC)cc3c12` (stereo not shown) [Compound 9, 4-((3-Cyclopropyl-1-ethyl-1H-pyrazol-5-yl)amino)-7-(3,5-dimethylisoxazol-4-yl)-N-(4-(2-((2-(2,6-dioxopiperidin-3-yl)-1,3-dioxoisoindolin-4-yl)oxy)acetamido)butyl)-6-methoxy-9H-pyrimido[4,5-b]indole-2-carboxamide]: the “Lowest concentrations effective in decreasing the level of BRD2, BRD3, and BRD4 proteins” value in assay [2] (3 h treatment, Western blot) lay within 3 to 10 nM. Moreover, the “times more potent than 8 in cell growth inhibition” value in assay [1] (comparator 8) turned out to be 6 times.
In the case of `CCn1nc(C2CC2)cc1Nc1nc(C(=O)NCCCCNc2cccc3c2C(=O)N(C2CCC(=O)NC2=O)C3=O)nc2[nH]c3cc(-c4c(C)noc4C)c(OC)cc3c12` (stereo not shown) [Compound 15, 4-((3-Cyclopropyl-1-ethyl-1H-pyrazol-5-yl)amino)-7-(3,5-dimethylisoxazol-4-yl)-N-(4-((2-(2,6-dioxopiperidin-3-yl)-1,3-dioxoisoindolin-4-yl)amino)butyl)-6-methoxy-9H-pyrimido[4,5-b]indole-2-carboxamide], the “times less potent than 14 in cell growth inhibition” value in assay [1] (comparator 14) was around 3 times.
As to `Nc1cccc2c1CN(C1CCC(=O)NC1=O)C2=O` (stereo not shown) [lenalidomide, reference compound], the “Effect of pretreatment” value in assay [2] is given as “effectively blocks”.
On to “4-((3-Cyclopropyl-1-ethyl-1H-pyrazol-5-yl)amino)-7-(3,5-dimethylisoxazol-4-yl)-N-(3-((2-(2,6-dioxopiperidin-3-yl)-1,3-dioxoisoindolin-4-yl)amino)propyl)-6-methoxy-9H-pyrimido[4,5-b]indole-2-carboxamide [Compound 16]”, for which the “times less potent than 15 in cell growth inhibition” value in assay [1] is reported as 5 times.
As for `CCn1nc(C2CC2)cc1Nc1nc(C(=O)NCCOCCCc2cccc3c2C(=O)N(C2CCC(=O)NC2=O)C3=O)nc2[nH]c3cc(-c4c(C)noc4C)c(OC)cc3c12` (stereo not shown) [Compound 19, 4-((3-Cyclopropyl-1-ethyl-1H-pyrazol-5-yl)amino)-7-(3,5-dimethylisoxazol-4-yl)-N-(2-(3-(2-(2,6-dioxopiperidin-3-yl)-1,3-dioxoisoindolin-4-yl)propoxy)ethyl)-6-methoxy-9H-pyrimido[4,5-b]indole-2-carboxamide], the “times less potent than 18 in cell growth inhibition” value in assay [1] (comparator 18) came out at 2 times.
Regarding `CCn1nc(C2CC2)cc1Nc1nc(C(=O)NCCCCNC(=O)CNc2cccc3c2C(=O)N(C2CCC(=O)NC2=O)C3=O)nc2[nH]c3cc(-c4c(C)noc4C)c(OC)cc3c12` (stereo not shown) [Compound 10, 4-((3-Cyclopropyl-1-ethyl-1H-pyrazol-5-yl)amino)-7-(3,5-dimethylisoxazol-4-yl)-N-(4-(2-((2-(2,6-dioxopiperidin-3-yl)-1,3-dioxoisoindolin-4-yl)amino)acetamido)butyl)-6-methoxy-9H-pyrimido[4,5-b]indole-2-carboxamide], the “times more potent than 9 in cell growth inhibition” value in assay [1] amounted to 2 times.
As for `CCn1nc(C2CC2)cc1Nc1nc(C(=O)NCCCCCCCOc2cccc3c2C(=O)N(C2CCC(=O)NC2=O)C3=O)nc2[nH]c3cc(-c4c(C)noc4C)c(OC)cc3c12` (stereo not shown) [Compound 11, 4-((3-Cyclopropyl-1-ethyl-1H-pyrazol-5-yl)amino)-7-(3,5-dimethylisoxazol-4-yl)-N-(7-((2-(2,6-dioxopiperidin-3-yl)-1,3-dioxoisoindolin-4-yl)oxy)heptyl)-6-methoxy-9H-pyrimido[4,5-b]indole-2-carboxamide], in assay [1], the “times more potent than 9 in cell growth inhibition” value came out at 10 times.
In the case of `CCn1nc(C2CC2)cc1Nc1nc(C(=O)NCCCCCCc2cccc3c2CN(C2CCC(=O)NC2=O)C3=O)nc2[nH]c3cc(-c4c(C)noc4C)c(OC)cc3c12` (stereo not shown) [Compound 21, 4-((3-Cyclopropyl-1-ethyl-1H-pyrazol-5-yl)amino)-7-(3,5-dimethylisoxazol-4-yl)-N-(6-(2-(2,6-dioxopiperidin-3-yl)-1-oxoisoindolin-4-yl)hexyl)-6-methoxy-9H-pyrimido[4,5-b]indole-2-carboxamide], the “Lowest concentration effective in decreasing the level of BRD4 protein” value at BRD4 was determined as 0.3 nM. For the same compound, the “Lowest concentration effective in decreasing the level of BRD2 protein” value on BRD2 is 0.3 nM. Besides, the “Lowest concentration effective in decreasing the level of BRD3 protein” value at BRD3 was determined as 0.1 nM.
With `CCn1nc(C2CC2)cc1Nc1nc(C(=O)NCCCCc2cccc3c2CN(C2CCC(=O)NC2=O)C3=O)nc2[nH]c3cc(-c4c(C)noc4C)c(OC)cc3c12` (stereo not shown) [Compound 24, 4-((3-Cyclopropyl-1-ethyl-1H-pyrazol-5-yl)amino)-7-(3,5-dimethylisoxazol-4-yl)-N-(4-(2-(2,6-dioxopiperidin-3-yl)-1-oxoisoindolin-4-yl)butyl)-6-methoxy-9H-pyrimido[4,5-b]indole-2-carboxamide], the “Lowest concentration effective in decreasing the level of BRD4 protein” value on BRD4 was 3 nM. Further, at BRD2, the “Lowest concentration effective in decreasing the level of BRD2 protein” value was 3 nM. In assay [1], the “times less potent than 23 in cell growth inhibition” value is on record as 19 times. At BRD3, the “Lowest concentration effective in decreasing the level of BRD3 protein” value came out at 1 nM.
In the case of `CCn1nc(C2CC2)cc1Nc1nc(C(=O)NCCCCCCNc2cccc3c2C(=O)N(C2CCC(=O)NC2=O)C3=O)nc2[nH]c3cc(-c4c(C)noc4C)c(OC)cc3c12` (stereo not shown) [Compound 13, 4-((3-Cyclopropyl-1-ethyl-1H-pyrazol-5-yl)amino)-7-(3,5-dimethylisoxazol-4-yl)-N-(6-((2-(2,6-dioxopiperidin-3-yl)-1,3-dioxoisoindolin-4-yl)amino)hexyl)-6-methoxy-9H-pyrimido[4,5-b]indole-2-carboxamide], in assay [1] (comparator 12), the “times less potent than 12 in cell growth inhibition” value came out at 3 times.
On to `CCn1nc(C2CC2)cc1Nc1nc(C(=O)NCCCCCc2cccc3c2CN(C2CCC(=O)N(C)C2=O)C3=O)nc2[nH]c3cc(-c4c(C)noc4C)c(OC)cc3c12` (stereo not shown) [Compound 26, 4-((3-Cyclopropyl-1-ethyl-1H-pyrazol-5-yl)amino)-7-(3,5-dimethylisoxazol-4-yl)-6-methoxy-N-(5-(2-(1-methyl-2,6-dioxopiperidin-3-yl)-1-oxoisoindolin-4-yl)pentyl)-9H-pyrimido[4,5-b]indole-2-carboxamide], for which the “Effect on the level of BRD2, BRD3, and BRD4 proteins” value in assay [2] (3 h treatment, Western blot) was “fails to induce degradation”. Moreover, in assay [1], the “times less potent than 23 in cell growth inhibition” value is above 600 times.
`CCn1nc(C2CC2)cc1Nc1nc(C(=O)NCCCc2cccc3c2CN(C2CCC(=O)NC2=O)C3=O)nc2[nH]c3cc(-c4c(C)noc4C)c(OC)cc3c12` (stereo not shown) [Compound 25, 4-((3-Cyclopropyl-1-ethyl-1H-pyrazol-5-yl)amino)-7-(3,5-dimethylisoxazol-4-yl)-N-(3-(2-(2,6-dioxopiperidin-3-yl)-1-oxoisoindolin-4-yl)propyl)-6-methoxy-9H-pyrimido[4,5-b]indole-2-carboxamide]: the “Lowest concentration effective in decreasing the level of BRD4 protein” value at BRD4 was determined as 10 nM. The “Lowest concentration effective in decreasing the level of BRD2 protein” value on BRD2 was “less potent and effective”. The “times less potent than 23 in cell growth inhibition” value in assay [1] was determined as 188 times. Also, the “Lowest concentration effective in decreasing the level of BRD3 protein” value on BRD3 worked out at 10 nM.
On to `CCn1nc(C2CC2)cc1Nc1nc(C(=O)NCCOCCCc2cccc3c2CN(C2CCC(=O)NC2=O)C3=O)nc2[nH]c3cc(-c4c(C)noc4C)c(OC)cc3c12` (stereo not shown) [Compound 22, 4-((3-Cyclopropyl-1-ethyl-1H-pyrazol-5-yl)amino)-7-(3,5-dimethylisoxazol-4-yl)-N-(2-(3-(2-(2,6-dioxopiperidin-3-yl)-1-oxoisoindolin-4-yl)propoxy)ethyl)-6-methoxy-9H-pyrimido[4,5-b]indole-2-carboxamide], for which, in assay [1] (comparator 19), the “times less potent than 19 in cell growth inhibition” value amounted to 2 times.
In the case of `CC(C)C[C@@H](C=O)NC(=O)[C@H](CC(C)C)NC(=O)[C@H](CC(C)C)NC(=O)OCc1ccccc1` [MG-132, reference compound] (Cbz-Leu-Leu-Leu-aldehyde), the “Effect of pretreatment” value in assay [2] is “completely block”.
